Active and inactive are the calls of the source. Bounds are passed on as bounds.

Data set [1] deals with Acetylcholinesterase (Electrophorus electricus) (UniProt O42275). Nature of the data set: (§1) Inhibition of electric eel AChE using acetylthiocholine iodide as substrate preincubated for 10 mins followed by substrate addition by Ellman's method. A general note: Ellman's reagent forms a yellow product with free thiols.
Data set [2] deals with Acetylcholinesterase (Electrophorus electricus, UniProt O42275). Described as §1.
Data set [3] deals with THP-1. Nature of the data set: Anti-inflammatory activity in human THP1 cells assessed as inhibition of LPS-induced TNFalpha production at 10 uM after 24 hrs by ELISA relative to control. It counts as functional. As to conditions: THP-1, 24 h. In a few lines:
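Human monocytic THP-1 cells (5×10^5 cells/mL) were given LPS 1 µg/mL with or without compound at 10 µM for 24 h. Cells were spun out at 500 × g and the medium kept at −80 °C. Secreted IL-1β and TNFα were measured with high-sensitivity ELISA. Three independent experiments.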
On the technique in general: An ELISA detects its analyte on a solid surface through an enzyme-linked reagent.

Data set [4] in a line: Selectivity ratio of IC50 for equine serum BuChE to IC50 for electric eel AChE. An outline of the steps:
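Ellman kinetic assay with Electrophorus electricus AChE (acetylthiocholine) and equine serum BuChE (butyrylthiocholine iodide), […]. Enzyme was preincubated 10 min with DTNB and compound in 0.1 M sodium phosphate, pH 7.4 (final DMSO <0.2%), before substrate was added. A412 was read every 12 s for 5 min at rt to give maximum velocity. IC50 is the geometric mean of 2–3 curves, each 6 concentrations in triplicate. Selectivity is IC50 BuChE/IC50 AChE.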

Data set [5] is described as follows: Cytotoxicity against human HepG2 cells assessed as cell viability at 20 to 40 uM after 6 hrs by trypan blue exclusion assay relative to control. Type of data set: cell-based. As to conditions: read-out: Activity.
Data set [6] deals with Mus musculus. Nature of the data set: Anti-inflammatory activity in Swiss mouse assessed as reduction in carrageenan-induced paw edema by measuring paw volume […] po pretreated for 1 hr followed by carrageenan injection and measured after 1 to 5 hrs by plethysmometric method (reference value: 67.73 +/- 4.2 uL). It counts as functional. In a few lines: (§2)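 Male Swiss mice (22–28 g) were fasted overnight and dosed orally with vehicle (2% DMSO in sterile saline), compound or indomethacin 1 h before intraplantar carrageenan. Groups (n=10) were matched on basal paw volume. Right hind paw volume was read by plethysmometer at 1, 3 and 5 h and expressed as change from basal.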
(In general: Carrageenan injected into the paw causes an acute inflammation.)

The target in data set [7] is Acetylcholinesterase (Electrophorus electricus) (UniProt O42275). Nature of the data set: Inhibition of electric eel AChE at 100 uM using acetylthiocholine iodide as substrate preincubated for 10 mins followed by substrate addition by Ellman's method relative to control.
Data set [8] relates to Mus musculus. Put plainly: Antinociceptive activity in formalin-induced Swiss mouse model of hyperalgesia assessed as time spent licking the injected paw in early phase at 100 mM/kg, po pretreated for 1 hr followed by formalin injection and measured up to 5 mins (reference value: 74 +/- 7.7 secs). Type of data set: functional.
The subject of data set [9] is HepG2. Nature of the data set: Genotoxicity in human HepG2 cells assessed as induction of DNA damage by measuring comet tail moment at 20 to 40 uM by alkaline comet assay. It counts as toxicity, cell-based. As to conditions: hepg2, 40 µM. In a few lines: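 HepG2 cells were exposed 6 h to 20 or 40 µM, then trypsinised; viability was checked by trypan blue. Cells were embedded in low-melting agarose and lysed at 4 °C, pH 10, for 24 h. DNA was unwound 20 min in pH 13 buffer, then electrophoresed 25 V/300 mA for 25 min, neutralised and stained with SYBR Green. Tail moment was scored on 50 nuclei per slide in triplicate slides; 3 independent experiments. Doxorubicin and UV light served as positive controls.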

Data set [10] deals with Mus musculus. Nature of the data set: Proinflammatory activity in C57Bl/6 mouse model of amyloid beta (1 to 42) oligomer-induced neuroinflammation assessed as induction of microgliosis in CA1 region of contralateral hippocampus at 100 mg/kg, ip pretreated for 1.5 hrs followed by amyloid beta (1 to 42) oligomer addition and measured after 7 days by Iba-1 staining based assay. As to conditions: in vivo, 168 h. It counts as organism-based. An outline of the steps: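 Male C57Bl/6 mice (25–30 g) got 100 mg/kg i.p. or vehicle 1.5 h before a unilateral right-hippocampal injection of Aβ1-42 oligomers (400 pmol/0.5 µL) or PBS. The oligomers were made by diluting the DMSO stock into PBS at 40 µM and holding at 4 °C for 48 h. After 7 days, brain sections were stained for Iba-1 (antigen retrieval, fluorescent secondary) and five CA1 images per hippocampus were taken; pixel density was read, n=10.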

In data set [11] the test system is PBMC. Nature of the data set: cells. To be noted: Homo sapiens, 6 h. It counts as ADME, cell-based.
Data set [12] has as its target Cholinesterase (Equus caballus, UniProt P81908). Nature of the data set: (§3) Inhibition of […] preincubated for 10 mins followed by substrate addition by Ellman's method.
The target of data set [13] is Cholinesterase (Equus caballus) (UniProt P81908). Described as §3.
Data set [14] has as its system Mus musculus. Put plainly: Anti-inflammatory activity in po dosed Swiss mouse assessed as reduction in carrageenan-induced paw edema pretreated for 1 hr followed by carrageenan injection and measured after 1 to 5 hrs by plethysmometric method. It counts as functional. As to conditions: read-out: ID50 (the source's name). In a few lines: as §2
Data set [15] has as its system Mus musculus. Nature of the data set: Antinociceptive activity in carrageenan-induced Swiss mouse model of mechanical hyperalgesia assessed as mechanical hyperalgesic index pretreated orally for 1 hr followed by carrageenan challenge by Von Frey filament assay. Type of data set: functional. In a few lines:
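Swiss mice were placed in wire-screen acrylic boxes 60 min before testing. Vehicle, compound or indomethacin was given orally 1 h before intraplantar carrageenan. Mechanical threshold was found by the von Frey up-and-down method, with at least 6 trials at 10 s intervals, raising filament mass until paw withdrawal. Results are given as threshold in grams; n=8.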

Data set [16] relates to SH-SY5Y. Put plainly: Neuroprotection in human SH-SY5Y cells assessed as inhibition of amyloid beta (1 to 42) oligomer-induced early neurotoxic event by measuring decrease in MTT formazan exocytosis at 10 uM after 4 hrs by microscopic method. Type of data set: functional, cell-based. In a few lines:
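SH-SY5Y cells (3×10^4/well) were grown 24 h, then co-treated with compound and Aβ1-42 oligomers (10 µM) for 4 h at 37 °C. Medium was replaced by MTT in PBS for 2 h. Needle-like exocytosed formazan crystals on the cell surface were assessed by light microscopy. Three independent experiments.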

Data set [17] concerns Mus musculus. Put plainly: Toxicity in C57Bl/6 mouse model of amyloid beta (1 to 42) oligomer-induced neuroinflammation assessed as induction of neurodegeneration in CA1 region of ipsilateral hippocampus at 100 mg/kg, ip pretreated for 1.5 hrs followed by amyloid beta (1 to 42) oligomer addition and measured after 7 days by Fluoro-Jade C staining based fluorescence microscopic assay. Type of data set: organism-based. To be noted: in vivo, 168 h. In a few lines: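 C57Bl/6 male mice were dosed i.p. at 100 mg/kg 1.5 h before stereotactic right intrahippocampal Aβ1-42 oligomer injection (400 pmol/0.5 µL), with PBS as control. After 7 days, hippocampal sections were stained with Fluoro-Jade C (0.0001%) after NaOH/ethanol and permanganate steps. Five CA1 images per hippocampus were imaged under fluorescence and pixel intensity quantified, n=10.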

Acetylcholinesterase (Electrophorus electricus), sequence (O42275 24-633 limits assumed): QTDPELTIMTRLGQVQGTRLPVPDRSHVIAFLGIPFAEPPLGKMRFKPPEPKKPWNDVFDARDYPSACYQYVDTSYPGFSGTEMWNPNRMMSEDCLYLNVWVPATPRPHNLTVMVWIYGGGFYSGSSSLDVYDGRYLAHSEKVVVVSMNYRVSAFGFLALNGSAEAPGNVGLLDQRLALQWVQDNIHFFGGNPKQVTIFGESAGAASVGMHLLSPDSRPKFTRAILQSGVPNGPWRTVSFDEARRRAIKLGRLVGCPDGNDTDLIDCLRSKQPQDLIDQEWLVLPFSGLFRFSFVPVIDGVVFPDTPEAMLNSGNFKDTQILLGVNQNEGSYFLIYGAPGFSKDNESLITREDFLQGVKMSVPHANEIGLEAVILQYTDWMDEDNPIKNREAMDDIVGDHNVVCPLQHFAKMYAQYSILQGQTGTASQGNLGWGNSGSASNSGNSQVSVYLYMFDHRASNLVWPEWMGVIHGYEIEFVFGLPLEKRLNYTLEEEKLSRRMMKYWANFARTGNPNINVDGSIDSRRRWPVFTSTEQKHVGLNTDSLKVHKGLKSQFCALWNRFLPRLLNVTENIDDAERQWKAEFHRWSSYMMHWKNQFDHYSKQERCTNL
Acetylcholinesterase, sequence (O42275 whole entry): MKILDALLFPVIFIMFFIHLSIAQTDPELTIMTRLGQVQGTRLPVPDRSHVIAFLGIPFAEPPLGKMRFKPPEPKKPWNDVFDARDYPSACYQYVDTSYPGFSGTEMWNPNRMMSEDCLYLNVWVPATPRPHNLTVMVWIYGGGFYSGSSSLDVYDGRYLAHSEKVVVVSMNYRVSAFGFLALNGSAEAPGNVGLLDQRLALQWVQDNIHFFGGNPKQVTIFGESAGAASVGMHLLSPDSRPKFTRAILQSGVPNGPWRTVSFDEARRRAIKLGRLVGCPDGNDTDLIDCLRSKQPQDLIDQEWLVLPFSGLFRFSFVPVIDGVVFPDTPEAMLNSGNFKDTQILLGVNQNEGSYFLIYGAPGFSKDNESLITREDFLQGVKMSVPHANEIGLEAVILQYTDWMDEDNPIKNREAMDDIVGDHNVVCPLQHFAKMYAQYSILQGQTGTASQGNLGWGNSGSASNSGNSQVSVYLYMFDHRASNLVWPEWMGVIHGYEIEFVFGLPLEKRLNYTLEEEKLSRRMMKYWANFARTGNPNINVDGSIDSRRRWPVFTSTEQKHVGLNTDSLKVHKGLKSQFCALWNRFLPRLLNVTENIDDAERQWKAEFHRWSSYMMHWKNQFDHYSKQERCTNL
Cholinesterase, sequence (P81908 whole entry): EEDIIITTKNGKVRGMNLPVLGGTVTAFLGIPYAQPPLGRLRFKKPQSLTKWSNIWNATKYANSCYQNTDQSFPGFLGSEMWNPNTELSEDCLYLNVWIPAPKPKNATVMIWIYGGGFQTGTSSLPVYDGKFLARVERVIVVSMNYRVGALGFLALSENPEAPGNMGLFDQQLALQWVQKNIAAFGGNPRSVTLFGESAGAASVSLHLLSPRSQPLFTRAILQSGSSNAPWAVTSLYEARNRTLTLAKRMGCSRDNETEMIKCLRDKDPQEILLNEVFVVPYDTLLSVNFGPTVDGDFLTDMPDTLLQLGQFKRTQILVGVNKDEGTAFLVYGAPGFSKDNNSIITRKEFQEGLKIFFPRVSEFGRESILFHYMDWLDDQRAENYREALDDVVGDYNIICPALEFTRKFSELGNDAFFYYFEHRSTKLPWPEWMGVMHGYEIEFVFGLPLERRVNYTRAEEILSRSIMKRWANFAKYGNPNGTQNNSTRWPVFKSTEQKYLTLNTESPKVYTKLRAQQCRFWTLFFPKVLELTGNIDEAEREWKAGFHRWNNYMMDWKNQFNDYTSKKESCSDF
Cholinesterase (Equus caballus), sequence (P81908 whole entry): as above

Usually inhibition stands for the percentage by which the read-out fell short of the control. Broadly, the IC50 is the concentration that inhibits the measured activity by half. High values mean weaker potency, low ones greater potency. Turning to `O=C(N/N=C/c1ccc(Cl)cc1)c1ccc(CN2CCCC(O)C2)cc1` (configuration not stated), the inhibition result was “Dose-dependent effect” in data set [1], greater than 60% in data set [7] and “Dose-dependent effect” in data set [13]. Moreover, the IC50 in [2] is 25.4 µM; in data set [11], greater than 100 µM; in data set [12], 48.2 µM. In [3], the inhibition at 10 µM stood at 98%. Also, in data set [4], the Ratio IC50 came to 1.9. In data set [5], the viability at 6 h, 40 µM was greater than 90%. For the same compound, the Activity is 17.14 µL in data set [6], “Non-Toxic” in [9] and “Non-Toxic” in data set [10]. Besides, the Time in data set [8] worked out at 14 s. In data set [14], the ED50 worked out at 8.76 µmol/kg. Moreover, the Activity_index in data set [15] turned out to be 168.3. Also, the inhibition result in data set [16] was “Active”.

`O=C(N/N=C/c1ccc(F)cc1)c1ccc(CN2CCCC(O)C2)cc1` (configuration not stated): the inhibition result was “Dose-dependent effect” in data set [1], greater than 60% in data set [7] and “Dose-dependent effect” in data set [13]. The values for the IC50 in data set [2], in [11] and in data set [12] were 8.65 µM, greater than 100 µM and 39 µM, respectively. For the same compound, in data set [3], the inhibition at 10 µM amounted to 69%. Besides, in data set [4], the Ratio IC50 was determined as 4.5. Also, in data set [5], the viability at 6 h, 40 µM is greater than 90%. Also, the Activity is 20 µL in data set [6], “Toxic” in data set [17], “Non-Toxic” in data set [9] and “Non-Toxic” in [10]. Further, the Time in data set [8] came to 18.86 s. The ED50 in data set [14] was determined as 4.66 µmol/kg. In addition, the Activity_index in [15] stood at 178.9.
